Reference: ChEMBL document CHEMBL4033654, “Ortho group activation of a bromopyrrole ester in Suzuki-Miyaura cross-coupling reactions: Application to the synthesis of new microtubule depolymerizing agents with potent cytotoxic activities” (Bioorg Med Chem, 2017)
Active and inactive are the calls of the source. No cut-off for these calls is given here.

Assays:
[1] = tested on: MDA-MB-435; assay: Antiproliferative activity against human MDA-MB-435 cells after 48 hrs by SRB assay; assay type: functional, cell-based; conditions: MDA-MB-435, 48 h
Summary of the method: (§1)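 Cell growth measured by sulforhodamine B assay across a concentration range. IC50 is taken from the dose-response curves, as mean ± SD of at least 3 independent experiments, each run in triplicate. HeLa WT-βIII cells express βIII tubulin. SK-OV-3 MDR-1-M6/6 cells are the P-glycoprotein-expressing isogenic partner of parental SK-OV-3.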

[2] = tested on: HeLa; assay: Antiproliferative activity against human HeLa cells after 48 hrs by SRB assay; assay type: functional, cell-based; summary of the method: as §1
[3] = tested on: HeLa; assay: Antiproliferative activity against human HeLa cells expressing wild type beta3 tubulin after 48 hrs by SRB assay; assay type: functional, cell-based; summary of the method: as §1
[4] = tested on: HeLa; assay: Resistance index, ratio of IC50 for human HeLa cells expressing wild type beta3 tubulin to IC50 for human HeLa cells; assay type: functional
Summary of the method: (§2)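 Relative resistance is the SRB IC50 in the expressing line divided by the IC50 in the isogenic parental line. The pairs are HeLa WT-βIII over HeLa (βIII tubulin) and SK-OV-3 MDR-1-M6/6 over SK-OV-3 (P-glycoprotein).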

[5] = tested on: SK-OV-3; assay: Antiproliferative activity against human SKOV3 cells after 48 hrs by SRB assay; assay type: functional, cell-based; conditions: SK-OV-3, 48 h; summary of the method: as §1
[6] = Antiproliferative activity against human SKOV3-MDR1-M6/6 cells after 48 hrs by SRB assay; assay type: functional, cell-based; conditions: SKOV3-MDR1-M6/6, 48 h; summary of the method: as §1
[7] = Resistance index, ratio of IC50 for human SKOV3-MDR1-M6/6 cells to IC50 for human SKOV3 cells; assay type: functional; summary of the method: as §2
[8] = Induction of tubulin depolymerization in rat A-10 cells after 18 hrs by indirect immunofluorescence method; assay type: cell-based
Summary of the method: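 A-10 cells exposed to a wide range of concentrations. Microtubules stained by indirect immunofluorescence, with nuclei counterstained. The percentage of depolymerized cellular microtubules is estimated visually. EC50, the concentration giving 50% loss of cellular microtubules, is found by linear regression.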

[9] = tested on: MDA-MB-435; assay: Antitumor activity against human MDA-MB-435 cells xenografted in athymic nude mouse assessed as tumor growth inhibition at 75 mg/kg, ip administered daily for 9 days measured on day 14; assay type: functional, organism-based
Summary of the method: (§3)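 Six-week-old female athymic nude mice implanted bilaterally with MDA-MB-435 cells. Dosing starts when tumors average 200 mm3. Drug given at 75 mg/kg/dose i.p. daily on days 0–8, solubilized in 2:1 Tween80:DMSO and diluted into PBS. Mice weighed twice weekly. On day 14, tumors excised and weighed and compared with control by unpaired two-tailed Student's t-test. Tumor volumes analysed by 2-way ANOVA with Dunnett's test.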

[10] = tested on: MDA-MB-435; assay: Antitumor activity against human MDA-MB-435 cells xenografted in athymic nude mouse assessed as reduction in mean tumor mass at 75 mg/kg, ip administered daily for 9 days measured on day 14; assay type: functional, organism-based; summary of the method: as §3
[11] = tested on: Mus musculus; assay: Toxicity in athymic nude mouse xenografted with human MDA-MB-435 cells assessed as overt toxicity at 75 mg/kg, ip administered daily for 9 days measured on day 14; assay type: organism-based; conditions: in vivo, 216 h; summary of the method: as §3
[12] = tested on: MDA-MB-435; assay: Antitumor activity against human MDA-MB-435 cells xenografted in athymic nude mouse assessed as tumor growth inhibition at 20 mg/kg, ip administered on day 2,4,6,8, and 11 measured on day 14; assay type: functional, organism-based
Summary of the method: (§4)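 Female athymic nude mice, six weeks old, bearing bilateral MDA-MB-435 xenografts averaging 200 mm3 at the start of treatment. […] Body weight recorded twice weekly through day 14. Tumor volumes analysed by 2-way ANOVA with Dunnett's post-hoc test.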

[13] = tested on: Mus musculus; assay: Toxicity in athymic nude mouse xenografted with human MDA-MB-435 cells assessed as body weight loss at 20 mg/kg, ip administered on day 2, 4, 6, 8 and 11 measured on day 14; assay type: organism-based; conditions: in vivo; summary of the method: as §4

Row | Compound | IC50 [1] [nM] | IC50 [2] [nM] | IC50 [3] [nM] | Ratio IC50 [4] | IC50 [5] [nM] | IC50 [6] [nM] | Ratio IC50 [7] | EC50 [8] [nM] | TGI [9] | Activity [10] | Activity [11] | TGI [12] | Activity [13] [%]
1 | CCOC(=O)c1[nH]c(/C=N/O)c(-c2ccc(OC)c(OC)c2OC)c1Br | 14 | 18 | 25 | 1.4 | 23.1 | 41.6 | 1.8 | 56 |  |  |  |  | 
2 | CCOC(=O)c1[nH]c(Cl)c(-c2ccc(OC)c(OC)c2OC)c1Cl | 116 | 131 | 140 | 1.1 | 210 | 140 | 0.67 | 1000 |  |  |  |  | 
3 | CCOC(=O)c1[nH]c(C#N)c(-c2ccc(OC)c(OC)c2OC)c1Br | 19.6 | 20.6 | 26.1 | 1.3 | 26.2 | 42.2 | 1.6 | 88 |  |  |  |  | 
4 | CCOC(=O)c1[nH]c(/C=N\O)c(-c2ccc(OC)c(OC)c2OC)c1Br | 25.3 | 29.4 | 31.3 | 1.1 | 33.7 | 49.6 | 1.5 | 108 |  |  |  |  | 
5 | CCOC(=O)c1[nH]c(Br)c(-c2ccc(OC)c(OC)c2OC)c1Br | 10.4 | 12.9 | 15.7 | 1.2 | 15.2 | 10.6 | 0.7 | 37 |  |  |  |  | 
6 | CCOC(=O)c1[nH]c(C=NO)c(-c2ccc(OC)c(OC)c2OC)c1Br (mixture of isomers) | 2.7 | 5 | 4.1 | 0.9 | 5.3 | 6.6 | 1.2 | 9.2 | Active | Active | Non-Toxic |  | 
7 | CC(=O)O[C@H]1C(=O)[C@@]2(C)[C@H]([C@H](OC(=O)c3ccccc3)[C@]3(O)C[C@H](OC(=O)[C@H](O)[C@@H](NC(=O)c4ccccc4)c4ccccc4)C(C)=C1C3(C)C)[C@]1(OC(C)=O)CO[C@@H]1C[C@@H]2O [PACLITAXEL] | 2 | 1.5 | 21.1 |  |  | 2330 |  |  |  |  |  | Active | 2.5
